{"source": "ChEMBL document CHEMBL3085688", "about": "“Thiazole-aminopiperidine hybrid analogues: design and synthesis of novel Mycobacterium tuberculosis GyrB inhibitors” (Eur J Med Chem, 2013)", "key": {"[1]": {"system": "Mycobacterium tuberculosis", "test": "Antimycobacterial activity against Mycobacterium tuberculosis H37Rv after 7 days by MABA assay", "format": "functional", "conditions": "168 h", "how_it_was_run": "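M. tuberculosis H37Rv in 7H9-S medium with OADC, adjusted to McFarland No. 1 and diluted 1:20 for inoculum. Drugs were diluted in 7H9-S at four-fold the highest final concentration, then serially two-fold diluted in plates alongside drug-free growth and sterile controls. Alamar blue microplate read-out.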"}, "[2]": {"test": "Cytotoxicity against mouse RAW264.7 cells at 50 uM after 72 hrs by MTT assay", "format": "cell-based", "conditions": "read-out: INH", "how_it_was_run": "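RAW 264.7 cells were exposed to compounds for 72 h. Viability was scored by cellular MTT conversion to formazan.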"}, "[3]": {"biological_target": "DNA gyrase subunit A/DNA gyrase subunit B (Mycobacterium tuberculosis (strain ATCC 25618 / H37Rv), UniProt P9WG45+P9WG47)", "sequence (P9WG45 whole entry)": "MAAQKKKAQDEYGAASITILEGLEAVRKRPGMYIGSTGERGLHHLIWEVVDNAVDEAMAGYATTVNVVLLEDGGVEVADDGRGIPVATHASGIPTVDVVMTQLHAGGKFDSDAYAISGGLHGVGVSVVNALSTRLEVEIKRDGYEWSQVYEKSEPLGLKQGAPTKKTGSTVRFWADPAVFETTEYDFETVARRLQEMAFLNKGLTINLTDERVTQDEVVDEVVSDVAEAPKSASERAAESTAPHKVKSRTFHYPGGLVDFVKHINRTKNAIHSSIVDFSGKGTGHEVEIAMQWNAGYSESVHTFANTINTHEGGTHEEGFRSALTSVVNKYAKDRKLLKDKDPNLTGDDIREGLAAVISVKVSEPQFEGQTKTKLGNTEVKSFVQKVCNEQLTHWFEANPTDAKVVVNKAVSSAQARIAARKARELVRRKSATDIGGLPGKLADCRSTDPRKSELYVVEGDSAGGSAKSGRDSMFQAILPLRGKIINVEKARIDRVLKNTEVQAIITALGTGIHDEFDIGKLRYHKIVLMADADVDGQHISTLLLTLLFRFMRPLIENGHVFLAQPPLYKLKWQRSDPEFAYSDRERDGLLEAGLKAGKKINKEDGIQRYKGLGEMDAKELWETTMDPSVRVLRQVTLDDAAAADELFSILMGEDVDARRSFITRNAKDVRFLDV", "sequence (P9WG47 whole entry)": "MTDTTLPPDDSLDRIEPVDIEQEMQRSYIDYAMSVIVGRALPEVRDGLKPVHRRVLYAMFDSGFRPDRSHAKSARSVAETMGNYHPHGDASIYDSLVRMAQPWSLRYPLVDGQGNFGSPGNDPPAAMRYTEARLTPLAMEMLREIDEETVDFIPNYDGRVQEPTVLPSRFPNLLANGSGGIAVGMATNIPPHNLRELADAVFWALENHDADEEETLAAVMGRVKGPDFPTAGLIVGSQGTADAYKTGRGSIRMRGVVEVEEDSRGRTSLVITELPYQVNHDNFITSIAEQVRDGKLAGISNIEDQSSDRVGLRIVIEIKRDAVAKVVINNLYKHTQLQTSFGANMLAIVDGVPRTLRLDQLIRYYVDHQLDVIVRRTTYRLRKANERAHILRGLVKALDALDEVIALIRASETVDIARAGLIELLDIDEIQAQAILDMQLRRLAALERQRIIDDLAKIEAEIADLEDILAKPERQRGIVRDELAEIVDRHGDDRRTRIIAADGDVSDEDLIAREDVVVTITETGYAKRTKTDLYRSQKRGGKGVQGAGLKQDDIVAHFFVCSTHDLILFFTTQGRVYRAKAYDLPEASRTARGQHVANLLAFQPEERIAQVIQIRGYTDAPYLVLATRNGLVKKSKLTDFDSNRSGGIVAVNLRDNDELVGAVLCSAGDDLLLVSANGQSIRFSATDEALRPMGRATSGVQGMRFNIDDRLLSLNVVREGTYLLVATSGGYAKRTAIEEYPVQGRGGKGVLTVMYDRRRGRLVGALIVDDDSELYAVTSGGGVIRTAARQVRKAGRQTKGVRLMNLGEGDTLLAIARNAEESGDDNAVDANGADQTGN", "test": "Inhibition of Mycobacterium tuberculosis DNA gyrase super coiling activity of relaxed pBR322 using ethidium bromide staining by agarose gel electrophoresis"}, "Escherichia coli": {"system": "Escherichia coli", "test": "Inhibition of Escherichia coli DNA gyrase"}, "Staphylococcus aureus": {"system": "Staphylococcus aureus", "test": "Inhibition of Staphylococcus aureus GyrB"}, "DNA gyrase subunit B": {"biological_target": "DNA gyrase subunit B (Mycobacterium smegmatis, UniProt P0C559)", "sequence (P0C559 whole entry)": "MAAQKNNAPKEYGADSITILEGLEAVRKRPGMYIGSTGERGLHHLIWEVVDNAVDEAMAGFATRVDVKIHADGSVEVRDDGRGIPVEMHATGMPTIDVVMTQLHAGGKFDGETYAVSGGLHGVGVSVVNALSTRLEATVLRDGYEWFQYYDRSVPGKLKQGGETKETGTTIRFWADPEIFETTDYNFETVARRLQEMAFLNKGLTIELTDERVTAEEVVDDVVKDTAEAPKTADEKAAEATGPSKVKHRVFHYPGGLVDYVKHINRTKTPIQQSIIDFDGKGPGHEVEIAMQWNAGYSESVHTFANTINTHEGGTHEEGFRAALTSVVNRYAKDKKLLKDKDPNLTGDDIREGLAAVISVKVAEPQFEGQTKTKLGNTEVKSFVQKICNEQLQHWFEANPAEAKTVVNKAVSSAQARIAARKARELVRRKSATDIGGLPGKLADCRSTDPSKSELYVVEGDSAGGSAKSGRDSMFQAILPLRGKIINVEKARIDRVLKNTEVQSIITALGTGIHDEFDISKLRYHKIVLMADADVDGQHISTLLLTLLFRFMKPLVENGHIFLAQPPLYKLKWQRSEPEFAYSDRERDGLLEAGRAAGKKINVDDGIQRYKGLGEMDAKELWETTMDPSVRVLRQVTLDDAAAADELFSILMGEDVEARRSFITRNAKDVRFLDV", "test": "Inhibition of Mycobacterium smegmatis GyrB ATPase activity expressed in Escherichia coli BL21 (DE3) after 2 hrs", "design": "species or system Mycolicibacterium smegmatis"}}, "note": "Calls of active or inactive are those of the source. No cut-off for these calls is given here."}
{"smiles": "CCOC(=O)c1sc(-c2ccncc2)nc1N1CCC(NCc2ccc(OCc3ccccc3)cc2)CC1", "values": [{"measurement": "MIC", "setting": "[1]", "value": 47.3, "unit": "µM"}, {"measurement": "cytotoxicity at 72 h, 50 µM", "setting": "[2]", "value": 8.04, "unit": "%"}]}
{"smiles": "CCOC(=O)c1sc(-c2ccccc2)nc1N1CCC(NCc2ccc(Cl)c(Cl)c2)CC1", "values": [{"measurement": "MIC", "setting": "[1]", "value": "> 102", "unit": "µM"}, {"measurement": "cytotoxicity at 72 h, 50 µM", "setting": "[2]", "value": 18.1, "unit": "%"}]}
{"smiles": "CCOC(=O)c1sc(-c2ccncc2)nc1N1CCC(NCc2cccc(C(F)(F)F)c2)CC1", "values": [{"measurement": "MIC", "setting": "[1]", "value": 51, "unit": "µM"}, {"measurement": "cytotoxicity at 72 h, 50 µM", "setting": "[2]", "value": 14.3, "unit": "%"}]}
{"smiles": "CCOC(=O)c1sc(-c2ccccc2)nc1N1CCC(NCc2ccccc2)CC1", "values": [{"measurement": "MIC", "setting": "[1]", "value": 119, "unit": "µM"}, {"measurement": "cytotoxicity at 72 h, 50 µM", "setting": "[2]", "value": 11.7, "unit": "%"}]}
{"smiles": "CCOC(=O)c1sc(-c2ccccn2)nc1N1CCC(NCc2ccc(F)cc2)CC1", "values": [{"measurement": "MIC", "setting": "[1]", "value": 28.4, "unit": "µM"}, {"measurement": "cytotoxicity at 72 h, 50 µM", "setting": "[2]", "value": 12.6, "unit": "%"}]}
{"smiles": "CCOC(=O)c1sc(-c2ccccc2)nc1N1CCC(NCc2ccc(F)cc2)CC1", "values": [{"measurement": "IC50", "setting": "[3]", "value": 27.1, "unit": "µM"}, {"measurement": "inhibition", "setting": "Escherichia coli", "value": "inactive"}, {"measurement": "MIC", "setting": "[1]", "value": 28.4, "unit": "µM"}, {"measurement": "cytotoxicity at 72 h, 50 µM", "setting": "[2]", "value": 6.23, "unit": "%"}, {"measurement": "inhibition", "setting": "Staphylococcus aureus", "value": "inactive"}, {"measurement": "IC50", "setting": "DNA gyrase subunit B", "value": 24, "unit": "µM"}]}
{"smiles": "CCOC(=O)c1sc(-c2ccccc2)nc1N1CCC(NCc2ccc(OCc3ccccc3)cc2)CC1", "values": [{"measurement": "MIC", "setting": "[1]", "value": 47.4, "unit": "µM"}, {"measurement": "cytotoxicity at 72 h, 50 µM", "setting": "[2]", "value": 18.4, "unit": "%"}]}
{"smiles": "CCOC(=O)c1sc(-c2ccccc2)nc1N1CCC(NCc2cccc(C(F)(F)F)c2)CC1", "values": [{"measurement": "MIC", "setting": "[1]", "value": 102, "unit": "µM"}, {"measurement": "cytotoxicity at 72 h, 50 µM", "setting": "[2]", "value": 28.1, "unit": "%"}, {"measurement": "inhibition", "setting": "Staphylococcus aureus", "value": "inactive"}, {"measurement": "IC50", "setting": "DNA gyrase subunit B", "value": 26.9, "unit": "µM"}]}
{"smiles": "CCOC(=O)c1sc(-c2ccccc2)nc1N1CCC(NCc2ccc(OC)cc2)CC1", "values": [{"measurement": "MIC", "setting": "[1]", "value": "> 111", "unit": "µM"}, {"measurement": "cytotoxicity at 72 h, 50 µM", "setting": "[2]", "value": 8.4, "unit": "%"}]}
{"smiles": "CCOC(=O)c1sc(-c2ccncc2)nc1N1CCC(NCc2ccc(OC)cc2)CC1", "values": [{"measurement": "MIC", "setting": "[1]", "value": 110, "unit": "µM"}, {"measurement": "cytotoxicity at 72 h, 50 µM", "setting": "[2]", "value": 16.1, "unit": "%"}]}
{"smiles": "CCOC(=O)c1sc(-c2ccccn2)nc1N1CCC(NCc2cccc(C(F)(F)F)c2)CC1", "values": [{"measurement": "MIC", "setting": "[1]", "value": 25.5, "unit": "µM"}, {"measurement": "cytotoxicity at 72 h, 50 µM", "setting": "[2]", "value": 19.2, "unit": "%"}, {"measurement": "inhibition", "setting": "Staphylococcus aureus", "value": "inactive"}, {"measurement": "IC50", "setting": "DNA gyrase subunit B", "value": 29.1, "unit": "µM"}]}
{"smiles": "CCOC(=O)c1sc(-c2ccccn2)nc1N1CCC(NCc2ccc(C(F)(F)F)cc2)CC1", "values": [{"measurement": "MIC", "setting": "[1]", "value": 51, "unit": "µM"}, {"measurement": "cytotoxicity at 72 h, 50 µM", "setting": "[2]", "value": 14.6, "unit": "%"}]}
{"smiles": "CCOC(=O)c1sc(-c2ccncc2)nc1N1CCC(NCc2ccc(F)cc2)CC1", "values": [{"measurement": "MIC", "setting": "[1]", "value": 56.8, "unit": "µM"}, {"measurement": "cytotoxicity at 72 h, 50 µM", "setting": "[2]", "value": 17.4, "unit": "%"}]}
{"smiles": "CCOC(=O)c1sc(-c2ccncc2)nc1N1CCC(NCc2ccc(Cl)c(Cl)c2)CC1", "values": [{"measurement": "MIC", "setting": "[1]", "value": 102, "unit": "µM"}, {"measurement": "cytotoxicity at 72 h, 50 µM", "setting": "[2]", "value": 32.2, "unit": "%"}]}
{"smiles": "CCOC(=O)c1sc(-c2ccncc2)nc1N1CCC(NCc2ccccc2)CC1", "values": [{"measurement": "MIC", "setting": "[1]", "value": 59.2, "unit": "µM"}, {"measurement": "cytotoxicity at 72 h, 50 µM", "setting": "[2]", "value": 10.8, "unit": "%"}]}
{"smiles": "CCOC(=O)c1sc(-c2ccccn2)nc1N1CCC(NCc2ccccc2)CC1", "values": [{"measurement": "MIC", "setting": "[1]", "value": 59.2, "unit": "µM"}, {"measurement": "cytotoxicity at 72 h, 50 µM", "setting": "[2]", "value": 14.6, "unit": "%"}]}
{"smiles": "CCOC(=O)c1sc(-c2ccccn2)nc1N1CCC(NCc2ccc(Cl)cc2Cl)CC1", "values": [{"measurement": "MIC", "setting": "[1]", "value": 50.9, "unit": "µM"}, {"measurement": "cytotoxicity at 72 h, 50 µM", "setting": "[2]", "value": 18.6, "unit": "%"}]}
{"smiles": "CCOC(=O)c1sc(-c2ccccn2)nc1N1CCC(NCc2ccc(OC)cc2)CC1", "values": [{"measurement": "MIC", "setting": "[1]", "value": 55.2, "unit": "µM"}, {"measurement": "cytotoxicity at 72 h, 50 µM", "setting": "[2]", "value": 4.62, "unit": "%"}]}
{"smiles": "CCOC(=O)c1sc(-c2ccncc2)nc1N1CCC(NCc2ccc(Cl)cc2Cl)CC1", "values": [{"measurement": "MIC", "setting": "[1]", "value": 25.4, "unit": "µM"}, {"measurement": "cytotoxicity at 72 h, 50 µM", "setting": "[2]", "value": 18.4, "unit": "%"}, {"measurement": "inhibition", "setting": "Staphylococcus aureus", "value": "inactive"}, {"measurement": "IC50", "setting": "DNA gyrase subunit B", "value": 27.1, "unit": "µM"}]}
{"smiles": "CCOC(=O)c1sc(-c2ccccn2)nc1N1CCC(NCc2ccc(OCc3ccccc3)cc2)CC1", "values": [{"measurement": "MIC", "setting": "[1]", "value": 47.3, "unit": "µM"}, {"measurement": "cytotoxicity at 72 h, 50 µM", "setting": "[2]", "value": 12.8, "unit": "%"}]}
{"smiles": "CCOC(=O)c1sc(-c2ccncc2)nc1N1CCC(NCc2ccc(C(F)(F)F)cc2)CC1", "values": [{"measurement": "MIC", "setting": "[1]", "value": 102, "unit": "µM"}, {"measurement": "cytotoxicity at 72 h, 50 µM", "setting": "[2]", "value": 18.1, "unit": "%"}]}
{"smiles": "CO[C@@H]1[C@@H](OC(N)=O)[C@@H](O)[C@H](Oc2ccc3c(O)c(NC(=O)c4ccc(O)c(CC=C(C)C)c4)c(=O)oc3c2C)OC1(C)C", "note": "[NOVOBIOCIN]", "values": [{"measurement": "inhibition", "setting": "Escherichia coli", "value": "inactive"}, {"measurement": "MIC", "setting": "[1]", "value": "> 200", "unit": "µM"}, {"measurement": "inhibition", "setting": "Staphylococcus aureus", "value": "inactive"}]}
{"smiles": "CCOC(=O)c1sc(-c2ccccc2)nc1N1CCC(NCc2ccc(C(F)(F)F)cc2)CC1", "values": [{"measurement": "MIC", "setting": "[1]", "value": 102, "unit": "µM"}, {"measurement": "cytotoxicity at 72 h, 50 µM", "setting": "[2]", "value": 22.7, "unit": "%"}]}
{"smiles": "CCOC(=O)c1sc(-c2ccccn2)nc1N1CCC(NCc2ccc(Cl)c(Cl)c2)CC1", "values": [{"measurement": "MIC", "setting": "[1]", "value": "> 102", "unit": "µM"}, {"measurement": "cytotoxicity at 72 h, 50 µM", "setting": "[2]", "value": 30.1, "unit": "%"}]}
{"smiles": "CCOC(=O)c1sc(-c2ccccc2)nc1N1CCC(NCc2ccc(Cl)cc2Cl)CC1", "values": [{"measurement": "MIC", "setting": "[1]", "value": 51, "unit": "µM"}, {"measurement": "cytotoxicity at 72 h, 50 µM", "setting": "[2]", "value": 9.43, "unit": "%"}]}
